What was measured:
HeLa = assay: Antiproliferative activity against human HeLa cells after 72 hrs by Coulter counter method; type: functional, cell-based
In short: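 Cell count assay in 96-well microtiter plates; (5–7.5) × 10⁴ tumor cells per well plus test compound. Cells proliferated at 37 °C in humidified CO₂-controlled atmosphere, 48 h for murine leukemia L1210, 72 h for human lymphocytic CEM and cervix carcinoma HeLa. Counted by Coulter counter; IC₅₀ is the concentration that inhibits proliferation by 50%.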

EKVX = assay: Cytotoxicity against human EKVX cells after 48 hrs by SRB assay; type: functional
HOP-92 = assay: Cytotoxicity against human HOP92 cells after 48 hrs by SRB assay; type: functional; details: HOP-92, 48 h
SF-268 = assay: Cytotoxicity against human SF268 cells after 48 hrs by SRB assay; type: functional; details: SF-268, 48 h
OVCAR-5 = assay: Cytotoxicity against human OVCAR5 cells after 48 hrs by SRB assay; type: functional; details: OVCAR-5, 48 h
SK-OV-3 = assay: Cytotoxicity against human SKOV3 cells after 48 hrs by SRB assay; type: functional; details: SK-OV-3, 48 h
RXF 393 = assay: Cytotoxicity against human RXF393 cells after 48 hrs by SRB assay; type: functional; details: RXF 393, 48 h
SN12C = assay: Cytotoxicity against human SN12C cells after 48 hrs by SRB assay; type: functional
MCF7 = assay: Cytotoxicity against human MCF7 cells after 48 hrs by SRB assay; type: functional; details: MCF7, 48 h
HL-60(TB) = assay: Growth inhibition of human HL-60(TB) cells assessed as cell growth at 10^-8 M incubated for 48 hrs by sulforhodamine B assay relative to control; type: functional; details: HL-60, 48 h, read-out: Activity
A549 [1] = assay: Growth inhibition of human A549/ATCC cells assessed as cell growth at 10^-8 M incubated for 48 hrs by sulforhodamine B assay relative to control; type: functional; details: A549, 48 h, read-out: Activity
KM12 = assay: Growth inhibition of human KM12 cells assessed as cell growth at 10^-8 M incubated for 48 hrs by sulforhodamine B assay relative to control; type: functional; details: KM12, 48 h, read-out: Activity
BT-549 [2] = assay: Growth inhibition of human BT549 cells assessed as cell growth at 10^-8 M incubated for 48 hrs by sulforhodamine B assay relative to control; type: functional; details: BT-549, 48 h, read-out: Activity
SR = assay: Growth inhibition of human SR cells assessed as cell growth at 10^-7 M incubated for 48 hrs by sulforhodamine B assay relative to control; type: functional; details: read-out: Activity
A549 [3] = assay: Growth inhibition of human A549/ATCC cells assessed as cell growth at 10^-7 M incubated for 48 hrs by sulforhodamine B assay relative to control; type: functional; details: A549, 48 h, read-out: Activity
COLO 205 = assay: Growth inhibition of human COLO205 cells assessed as cell growth at 10^-7 M incubated for 48 hrs by sulforhodamine B assay relative to control; type: functional; details: COLO 205, 48 h, read-out: Activity
SK-MEL-2 = assay: Growth inhibition of human SK-MEL-2 cells assessed as cell growth at 10^-7 M incubated for 48 hrs by sulforhodamine B assay relative to control; type: functional; details: SK-MEL-2, 48 h, read-out: Activity
OVCAR-8 = assay: Growth inhibition of human OVCAR8 cells assessed as cell growth at 10^-7 M incubated for 48 hrs by sulforhodamine B assay relative to control; type: functional; details: OVCAR-8, 48 h, read-out: Activity
A498 = assay: Growth inhibition of human A498 cells assessed as cell growth at 10^-7 M incubated for 48 hrs by sulforhodamine B assay relative to control; type: functional; details: A498, 48 h, read-out: Activity
DU-145 = assay: Growth inhibition of human DU145 cells assessed as cell growth at 10^-7 M incubated for 48 hrs by sulforhodamine B assay relative to control; type: functional; details: DU-145, 48 h, read-out: Activity
BT-549 [4] = assay: Growth inhibition of human BT549 cells assessed as cell growth at 10^-7 M incubated for 48 hrs by sulforhodamine B assay relative to control; type: functional; details: BT-549, 48 h, read-out: Activity
SF-539 = assay: Growth inhibition of human SF539 cells assessed as cell growth at 10^-6 M incubated for 48 hrs by sulforhodamine B assay relative to control; type: functional; details: SF-539, 48 h, read-out: Activity
M14 = assay: Growth inhibition of human M14 cells assessed as cell growth at 10^-6 M incubated for 48 hrs by sulforhodamine B assay relative to control; type: functional; details: M14, 48 h, read-out: Activity
SNB-19 = assay: Growth inhibition of human SNB19 cells assessed as cell growth at 10^-5 M incubated for 48 hrs by sulforhodamine B assay relative to control; type: functional; details: SNB-19, 48 h, read-out: Activity
Malme-3M = assay: Growth inhibition of human MALME-3M cells assessed as cell growth at 10^-5 M incubated for 48 hrs by sulforhodamine B assay relative to control; type: functional; details: read-out: Activity
MDA-MB-231 = assay: Growth inhibition of human MDA-MB-231 cells assessed as cell growth at 10^-5 M incubated for 48 hrs by sulforhodamine B assay relative to control; type: functional; details: MDA-MB-231, 48 h, read-out: Activity
U-251 = assay: Growth inhibition of human U251 cells assessed as cell growth at 10^-4 M incubated for 48 hrs by sulforhodamine B assay relative to control; type: functional; details: U-251, 48 h, read-out: Activity
[5] = read-out: pLC50 (the source's name) (converted)
[6] = read-out: LC50 (the source's name)

Work on C#C[C@@]1(O)[C@@H](CO)O[C@@H](n2cc(Br)c3c(N)ncnc32)[C@@H]1O yielded an IC50 (HeLa) of 93 nM, a GI50 (EKVX; read-out: GI50) of 150 to 261 nM and a TGI (EKVX; read-out: TGI) of 1250 to 5750 nM. For the same compound, the CC50 (EKVX; [5]) was > 100000 nM, the GI50 (HOP-92; read-out: GI50) was 149 to 318 nM and the CC50 (HOP-92; [6]) was > 100000 nM. For the same compound, the TGI (HOP-92; read-out: TGI) was 686 to 3130 nM, the GI50 (SF-268; read-out: GI50) was 467 to 498 nM and the CC50 (SF-268; [6]) was > 100000 nM. For the same compound, the TGI (SF-268; read-out: TGI) was 33200 to 80600 nM, the GI50 (OVCAR-5; read-out: GI50) was 257 to 1370 nM and the TGI (OVCAR-5; read-out: TGI) was 56700 to 100000 nM. The CC50 (OVCAR-5; [5]) was > 100000 nM, the GI50 (SK-OV-3; read-out: GI50) was 44.1 to 153 nM and the CC50 (SK-OV-3; [6]) was > 100000 nM. It also gave a TGI (SK-OV-3; read-out: TGI) of 439 nM, a TGI (SK-OV-3; read-out: pTGI (converted)) of 437 nM and a GI50 (RXF 393; read-out: GI50) of 205 to 479 nM. For the same compound, the CC50 (RXF 393; [6]) was > 100000 nM, the TGI (RXF 393; read-out: TGI) was 653 to 2290 nM and the GI50 (SN12C; read-out: GI50) was 37.7 to 218 nM. For the same compound, the CC50 (SN12C; [6]) was > 100000 nM, the TGI (SN12C; read-out: TGI) was > 100000 nM and the TGI (SN12C; read-out: pTGI (converted)) was > 100000 nM. The GI50 (MCF7; read-out: GI50) was 16 to 30.7 nM, the CC50 (MCF7; [6]) was > 100000 nM and the TGI (MCF7; read-out: TGI) was 1190 to 1810 nM. The growth at 0.01 µM (HL-60(TB)) was 81 to 82%, the growth at 0.01 µM (A549 [1]) was 94 to 99% and the growth at 0.01 µM (KM12) was 91 to 95%. It also gave a growth at 0.01 µM (BT-549 [2]) of 89 to 103%, a growth at 0.1 µM (SR) of 20 to 46% and a growth at 0.1 µM (A549 [3]) of 48 to 80%. For the same compound, the growth at 0.1 µM (COLO 205) was 24 to 69%, the growth at 0.1 µM (SK-MEL-2) was 48 to 75% and the growth at 0.1 µM (OVCAR-8) was 28 to 43%. It also gave a growth at 0.1 µM (A498) of 88 to 98%, a growth at 0.1 µM (DU-145) of 38 to 58% and a growth at 0.1 µM (BT-549 [4]) of 65 to 84%. For the same compound, the growth at 1 µM (SF-539) was 3 to 19%, the growth at 1 µM (M14) was 20 to 24% and the growth at 10 µM (SNB-19) was 1%. It also gave a growth at 10 µM (Malme-3M) of 5 to 10%, a growth at 10 µM (MDA-MB-231) of 1 to 6% and a growth at 100 µM (U-251) of 4%.

Reference: ChEMBL document CHEMBL4270599, “Synthesis of a 3'-C-ethynyl-β-d-ribofuranose purine nucleoside library: Discovery of C7-deazapurine analogs as potent antiproliferative nucleosides” (Eur J Med Chem, 2018)
